For series [1], the system named is Mus musculus. The experiment in a line: Toxicity in BALB/c mouse assessed as liver necrosis at 150 mg/kg/day, po. Format: organism-based. Set-up: route oral. The settings on record: in vivo. In outline:
(§1)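 Female BALB/c mice (n = 5 per dose), dosed once daily for 5 consecutive days p.o. (20 ml/kg) or i.v. (10 ml/kg) with compound in sterile water, prepared fresh daily under yellow light. Vehicle controls n = 5 per route. Clinical observations, body weights, serum chemistry and hematology on day 6 before necropsy; histopathology of formalin-fixed tissues. Chemistry analysed by one-way ANOVA with Dunnett's posttest.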

In series [2] the test system is Mus musculus. As to the kind of experiment: Toxicity in BALB/c mouse assessed as gastric inflammation at 150 mg/kg/day, po. Format: organism-based, Stomach. To be noted: in vivo. Details: route oral.
The test system of series [3] is Mus musculus. As to the kind of experiment: Toxicity in BALB/c mouse assessed as occurrence of hemorrhage at 150 mg/kg/day, po. The class given is organism-based. Details: route oral. To be noted: in vivo. In outline: as §1
Series [4] is described as follows: Half life in Swiss Webster mouse at 1 mg/kg, iv by HPLC-MS/MS analysis. Details: dose 1 mg/kg, route intravenous. The settings on record: in vivo. The class given is ADME, organism-based. The gist of the method: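 Male Swiss Webster mice, n = 3 per time point. For i.v., the compound was dissolved in sterile water, diluted 1:1 with 2× saline, and given as a tail-vein bolus over ~10–20 s. For p.o., it was given by gavage in sterile water. Dose volume was 5 ml/kg. Parameters came from noncompartmental analysis.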

Series [5] is described as follows: Half life in Swiss Webster mouse at 16.5 mg/kg, po by HPLC-MS/MS analysis. The settings on record: in vivo. Set-up: dose 16.5 mg/kg, route oral. The class given is ADME, organism-based. The gist of the method: (§2)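 Male Swiss Webster mice, n = 3 per time point. For i.v., the compound was dissolved in sterile water, diluted 1:1 with 2× saline, and given as a tail-vein bolus over ~10–20 s. For p.o., it was given by gavage in sterile water. Dose volume was 5 ml/kg. Terminal plasma was taken from 5 min to 72 h and measured by HPLC-MS/MS (calibration 2.5–10,000 nM). Parameters came from noncompartmental analysis.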

The subject of series [6] is Mus musculus. As to the kind of experiment: Toxicity in BALB/c mouse assessed as tendency to startle at 50 mg/kg/day, ip administered for five days. The settings on record: in vivo. Format: organism-based. Set-up: route intraperitoneal. The gist of the method:
(§3)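 Acute overt toxicity was checked in uninfected female BALB/c mice before the efficacy work. Compounds were given intraperitoneally once daily for 5 days, and mice were watched for clinical signs such as ruffled fur, hypoactivity, tremors, ataxia and startle, and for survival.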

Series [7] concerns Mus musculus. As to the kind of experiment: Toxicity in BALB/c mouse assessed as tremor at 50 mg/kg/day, ip administered for five days. The class given is organism-based. Details: route intraperitoneal. To be noted: in vivo. In outline: as §3
Series [8] can be described thus: AUC (0 to infinity) in Swiss Webster mouse at 4.9 mg/kg, iv by HPLC-MS/MS analysis. Format: ADME, organism-based. Set-up: time infinity, dose 4.9 mg/kg, route intravenous. To be noted: plasma. In outline:
as §2

In series [9] the test system is Mus musculus. As to the kind of experiment: AUC (0 to infinity) in Swiss Webster mouse at 16.5 mg/kg, po by HPLC-MS/MS analysis. Format: ADME, organism-based, Plasma. To be noted: in vivo. Details: time infinity, dose 16.5 mg/kg, route oral. The gist of the method:
as §2

Series [10] in a line: Tmax in Swiss Webster mouse at 66 mg/kg, po by HPLC-MS/MS analysis. Format: ADME, organism-based. Set-up: dose 66 mg/kg, route oral. The settings on record: in vivo. In outline:
(§4)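 Male Swiss Webster mice (n = 3 per time point), single dose by oral gavage (sterile water solution) or tail-vein bolus i.v. (water diluted 1:1 with 2× saline, over ~10–20 s); dose volume 5 ml/kg. Terminal blood sampled from 5 min to 72 h postdose; plasma quantified by HPLC-MS/MS (positive-ion SRM). Noncompartmental analysis gave Cmax, Tmax, AUC0-∞, CL, Vss; bioavailability from p.o. versus i.v. exposure.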

Series [11] deals with Mus musculus. As to the kind of experiment: (§5) Volume of distribution in Swiss Webster mouse at 66 mg/kg, po by HPLC-MS/MS analysis. Format: ADME, organism-based. Details: dose 66 mg/kg, route oral. The settings on record: in vivo. The gist of the method:
as §4

Series [12] is described as follows: Tmax in Swiss Webster mouse at 131 mg/kg, po by HPLC-MS/MS analysis. The class given is ADME, organism-based. Details: dose 131 mg/kg, route oral. The settings on record: in vivo. In outline: as §4
The test system of series [13] is Mus musculus. The experiment in a line: Toxicity in BALB/c mouse assessed as occurrence of tremor at 150 mg/kg/day, po administered for five days measured on day 4. Format: organism-based. Set-up: route oral. The settings on record: in vivo. The gist of the method: as §1
Series [14] can be described thus: Induction of mutagenicity in Salmonella serovar Typhimurium TA 100 assessed as number of revertant colonies at 5 ug by Ames assay in presence of Aroclor 1254-induced rat liver S9 metabolic activation system. Format: toxicity, subcellular, Salmonella enterica subsp. enterica serovar Typhimurium. In outline:
(§6)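 Ames plate incorporation with S. Typhimurium TA98 and TA100, with or without Aroclor 1254-induced rat liver S9 (10% vol/vol). Compound was dissolved in sterile water and serially diluted to 1–500 μg/plate. Positive controls were 2-nitrofluorene and sodium azide without S9, and 2-aminoanthracene with S9; sterile water and DMSO served as vehicles. Revertant colonies and background lawn were scored. A mutagen was defined as a mean revertant count at least 2-fold over solvent control. Single experiment.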

A short description of series [15]: Induction of mutagenicity in Salmonella serovar Typhimurium TA 100 assessed as number of revertant colonies at 50 ug by Ames assay in presence of Aroclor 1254-induced rat liver S9 metabolic activation system. Format: toxicity, subcellular, Salmonella enterica subsp. enterica serovar Typhimurium. The gist of the method:
as §6
(The Ames test uses bacterial strains that need an amino acid and regain growth without it when mutated back.)

A short description of series [16]: Induction of mutagenicity in Salmonella serovar Typhimurium TA 98 assessed as number of revertant colonies at 1 ug by Ames assay. Format: toxicity, Salmonella enterica subsp. enterica serovar Typhimurium. To be noted: in vivo. In outline: as §6
Series [17] in a line: Induction of mutagenicity in Salmonella serovar Typhimurium TA 98 assessed as number of revertant colonies at 10 ug by Ames assay. To be noted: in vivo. The class given is toxicity, Salmonella enterica subsp. enterica serovar Typhimurium. In outline: as §6
Series [18] in a line: Half life in Swiss Webster mouse at 70 mg/kg, po by HPLC-MS/MS analysis. The class given is ADME, organism-based. Details: dose 70 mg/kg, route oral. The settings on record: in vivo. In outline: as §2
In series [19] the test system is Leishmania donovani. As to the kind of experiment: Antileishmanial activity against Leishmania donovani promastigotes in BALB/c mouse assessed as inhibition of liver parasitemia at 30 mg/kg/day, ip administered for five days. Format: functional, organism-based. In outline:
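Murine VL model in L. donovani-infected mice. Compounds were dissolved in water and given i.p. or p.o. once daily for 5 days (4 days for one i.p. regimen). Liver parasitemia was compared with untreated controls by unpaired Student's t test, P ≤ 0.05.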

Series [20] deals with Leishmania donovani. As to the kind of experiment: Antileishmanial activity against Leishmania donovani WR378 infected in golden Syrian hamster assessed as reduction in liver parasitemia at 10 mg/kg/day, po administered for five days. To be noted: 120 h. The class given is functional. In outline:
(§7)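 11-day golden hamster VL model adapted from an 8-day method, using L. donovani WR378 metacyclic promastigotes. Dosing was oral, once daily for 5 days. Animals were euthanized on day 11 post-infection. Liver, spleen and femoral bone marrow (flushed with Schneider's medium) were harvested.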

In series [21] the test system is Leishmania donovani. As to the kind of experiment: Antileishmanial activity against Leishmania donovani WR378 infected in golden Syrian hamster assessed as reduction in liver parasitemia at 50 mg/kg/day, po administered for five days. The settings on record: 120 h. Format: functional. The gist of the method:
as §7

A short description of series [22]: as §5. The class given is ADME, organism-based. Details: dose 66 mg/kg, route oral. To be noted: Swiss Webster, in vivo. The gist of the method:
as §4

Series [23] can be described thus: Volume of distribution in Swiss Webster mouse at 5 mg/kg, iv by HPLC-MS/MS analysis. Format: ADME, organism-based. Set-up: dose 5 mg/kg, route intravenous. The settings on record: in vivo. The gist of the method:
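Male Swiss Webster mice (n = 3 per time point) got a single tail-vein bolus over ~10 to 20 s, 5 ml/kg. Compound was dissolved in sterile water at 2× and diluted 1:1 with 2× saline. Terminal blood was taken from 5 min to 72 h, and plasma was quantified by HPLC-MS/MS. Vss came from noncompartmental analysis.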

Series [24] is described as follows: Cmax in Swiss Webster mouse at 70 mg/kg, po by HPLC-MS/MS analysis. The class given is ADME, organism-based. Set-up: dose 70 mg/kg, route oral. The settings on record: in vivo. In outline:
as §2

The nature of series [25]: Oral bioavailability in Swiss Webster mouse at 70 mg/kg by HPLC-MS/MS analysis. Format: ADME, organism-based. To be noted: in vivo. The gist of the method: as §4
Series [26] relates to Mus musculus. The experiment in a line: Hepatotoxicity in BALB/c mouse assessed as AST level in serum at 100 mg/kg/day, po administered for five days (Rvb= 70 U/L). Format: toxicity, organism-based. Details: route oral. The settings on record: in vivo.
In series [27] the test system is Mus musculus. The experiment in a line: Renal toxicity in BALB/c mouse assessed as blood urea nitrogen level in serum at 30 mg/kg/day, iv administered for five days (Rvb= 20 mg/dl). The class given is organism-based. The settings on record: in vivo. Set-up: route intravenous. The gist of the method: as §1
A short description of series [28]: Drug level in Swiss Webster mouse spleen at 5 mg/kg, iv after 2 hrs by HPLC/UV analysis. The settings on record: read-out: Drug uptake.

These results are taken from ChEMBL document CHEMBL1275590, “Novel arylimidamides for treatment of visceral leishmaniasis” (Antimicrob Agents Chemother, 2010).

What is called half-life is the time in which the quantity being followed falls by half. A higher half-life goes with slow decline. For orientation: AUC(0-inf) means total exposure, with the tail of the curve extrapolated. Low readings indicate less exposure, high ones more exposure. For orientation: AUC means concentration integrated over time. A low value points to less exposure. By Tmax is commonly meant the time from dosing to the highest level. For orientation: inhibition in vivo means the relative decrease from the control value, in per cent. The Cmax is the highest concentration seen after dosing. What is called bioavailability is the share of a dose that reaches the circulation, judged against a reference dose that is usually intravenous.

The source made the active and inactive calls.

For the molecule `CCOc1cc(NC(=N)c2ccccn2)ccc1-c1ccc(-c2ccc(NC(=N)c3ccccn3)cc2OCC)o1`, the Activity result in series [1], in series [2], in [3], in series [6], in series [7] and in [13] was “Toxic” throughout. For the same molecule, the half-life is 17 h in series [4] and 24 h in series [5]. Also, in series [8], the AUC(0-inf) worked out at 4.5 µM·h. The same molecule yielded an area under the curve (AUC) in series [9] of 0.5 µM·h. Moreover, the Tmax in series [10] and in series [12] was 2 h throughout. The Vd in [11] was found to be 71 L/kg.

`CC(C)Oc1cc(NC(=N)c2ccccn2)ccc1-c1ccc(-c2ccc(NC(=N)c3ccccn3)cc2OC(C)C)o1`: the Activity was found to be 154 in [14]; 135 in series [15]; 38 in [16]; 29 in [17]; 68 U/L in [26]; 24 mg/dL in series [27]. In addition, the half-life in series [18] is 48 h. Moreover, the result in [19] was Active. Also, the inhibition in vivo at 10 mg/kg/day in series [20] worked out at 10%. The inhibition in vivo at 50 mg/kg/day in [21] is 76%. Moreover, in series [22], the time of peak concentration (Tmax) was determined as 4.98 min. Further, the Vd in series [23] turned out to be 15 L/kg. The molecule further registered a Cmax in [24] of 1.76 µM. Besides, the bioavailability in series [25] turned out to be 10.4%. The concentration at 2 h in series [28] was determined as 13.5 µM.
